# Paper PMC7227796 (ACS chemical neuroscience, 2020)
# Counter-ions that a name gives are not always drawn.
# What was measured:
# [1] = molecular target: GluN1/GluN2A NMDA receptor (Rattus norvegicus, UniProt P35439+Q00959); assay: Two-electrode voltage-clamp recordings, Xenopus oocytes expressing GluN1/GluN2A; format: cell-based
# Summary of the method: (§1)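 Xenopus oocytes were injected with rat GluN1-1a and GluN2A, 2B, 2C or 2D cRNA at a 1:2 ratio. Two-electrode voltage clamp was run 2–6 days later at room temperature and −40 mV. Bath was 90 NaCl, 1 KCl, 10 HEPES, 0.5 BaCl2, 0.01 EDTA (mM), pH 7.4. Currents were evoked by 1 μM glutamate plus 100 μM glycine, with test compound gravity-perfused. Hill fits gave IC50 per oocyte (5–6 oocytes). Ki was derived by Cheng-Prusoff using earlier glutamate EC50 values.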
# [2] = molecular target: GluN1/GluN2B NMDA receptor (Rattus norvegicus, UniProt P35439+Q00960); assay: Two-electrode voltage-clamp recordings, Xenopus oocytes expressing GluN1/GluN2B; format: cell-based
# Sequence of GluN1/GluN2B NMDA receptor (Q00960 27-1482, other chains not shown): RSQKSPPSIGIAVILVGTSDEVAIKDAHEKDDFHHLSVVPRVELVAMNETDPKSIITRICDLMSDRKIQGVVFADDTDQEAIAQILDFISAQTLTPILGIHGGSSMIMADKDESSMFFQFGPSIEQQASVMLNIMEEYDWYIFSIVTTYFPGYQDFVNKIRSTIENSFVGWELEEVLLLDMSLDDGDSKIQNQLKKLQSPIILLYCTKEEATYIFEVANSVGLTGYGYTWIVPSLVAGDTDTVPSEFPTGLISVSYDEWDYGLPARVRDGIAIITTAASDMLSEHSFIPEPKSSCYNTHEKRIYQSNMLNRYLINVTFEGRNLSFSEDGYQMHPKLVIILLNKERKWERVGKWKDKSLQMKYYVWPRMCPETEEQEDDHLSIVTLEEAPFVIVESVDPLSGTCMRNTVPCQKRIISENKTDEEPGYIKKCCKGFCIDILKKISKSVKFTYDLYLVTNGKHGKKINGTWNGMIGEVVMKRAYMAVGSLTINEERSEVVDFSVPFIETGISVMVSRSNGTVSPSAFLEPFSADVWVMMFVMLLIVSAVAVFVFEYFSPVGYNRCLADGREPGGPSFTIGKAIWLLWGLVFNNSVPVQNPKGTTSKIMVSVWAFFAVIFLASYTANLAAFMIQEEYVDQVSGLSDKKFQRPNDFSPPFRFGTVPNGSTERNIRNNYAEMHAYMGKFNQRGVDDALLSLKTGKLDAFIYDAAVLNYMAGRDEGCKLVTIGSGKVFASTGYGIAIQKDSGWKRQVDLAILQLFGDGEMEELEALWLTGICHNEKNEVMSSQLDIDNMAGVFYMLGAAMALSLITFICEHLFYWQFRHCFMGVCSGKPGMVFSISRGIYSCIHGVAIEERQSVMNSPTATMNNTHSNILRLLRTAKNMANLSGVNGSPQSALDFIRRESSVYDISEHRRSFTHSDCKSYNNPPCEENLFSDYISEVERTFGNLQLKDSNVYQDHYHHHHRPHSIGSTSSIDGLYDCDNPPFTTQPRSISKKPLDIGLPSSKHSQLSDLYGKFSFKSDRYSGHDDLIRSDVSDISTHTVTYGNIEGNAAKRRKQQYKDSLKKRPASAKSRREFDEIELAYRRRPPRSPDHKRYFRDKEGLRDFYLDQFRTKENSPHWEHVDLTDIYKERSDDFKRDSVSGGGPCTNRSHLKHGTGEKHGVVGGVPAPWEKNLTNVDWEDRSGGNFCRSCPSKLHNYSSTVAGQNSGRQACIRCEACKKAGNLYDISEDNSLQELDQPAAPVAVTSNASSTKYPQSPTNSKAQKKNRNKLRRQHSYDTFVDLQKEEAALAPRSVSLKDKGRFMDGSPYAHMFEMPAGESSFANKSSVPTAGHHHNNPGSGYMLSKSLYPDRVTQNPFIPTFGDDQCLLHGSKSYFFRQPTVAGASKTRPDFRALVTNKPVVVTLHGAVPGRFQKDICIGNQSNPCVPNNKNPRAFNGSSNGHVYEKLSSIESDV
# Summary of the method: as §1
# [3] = molecular target: GluN1/GluN2C NMDA receptor (Rattus norvegicus, UniProt P35439+Q00961); assay: Two-electrode voltage-clamp recordings, Xenopus oocytes expressing GluN1/GluN2C; format: cell-based
# Sequence of GluN1/GluN2C NMDA receptor (Q00961 20-1237, other chains not shown): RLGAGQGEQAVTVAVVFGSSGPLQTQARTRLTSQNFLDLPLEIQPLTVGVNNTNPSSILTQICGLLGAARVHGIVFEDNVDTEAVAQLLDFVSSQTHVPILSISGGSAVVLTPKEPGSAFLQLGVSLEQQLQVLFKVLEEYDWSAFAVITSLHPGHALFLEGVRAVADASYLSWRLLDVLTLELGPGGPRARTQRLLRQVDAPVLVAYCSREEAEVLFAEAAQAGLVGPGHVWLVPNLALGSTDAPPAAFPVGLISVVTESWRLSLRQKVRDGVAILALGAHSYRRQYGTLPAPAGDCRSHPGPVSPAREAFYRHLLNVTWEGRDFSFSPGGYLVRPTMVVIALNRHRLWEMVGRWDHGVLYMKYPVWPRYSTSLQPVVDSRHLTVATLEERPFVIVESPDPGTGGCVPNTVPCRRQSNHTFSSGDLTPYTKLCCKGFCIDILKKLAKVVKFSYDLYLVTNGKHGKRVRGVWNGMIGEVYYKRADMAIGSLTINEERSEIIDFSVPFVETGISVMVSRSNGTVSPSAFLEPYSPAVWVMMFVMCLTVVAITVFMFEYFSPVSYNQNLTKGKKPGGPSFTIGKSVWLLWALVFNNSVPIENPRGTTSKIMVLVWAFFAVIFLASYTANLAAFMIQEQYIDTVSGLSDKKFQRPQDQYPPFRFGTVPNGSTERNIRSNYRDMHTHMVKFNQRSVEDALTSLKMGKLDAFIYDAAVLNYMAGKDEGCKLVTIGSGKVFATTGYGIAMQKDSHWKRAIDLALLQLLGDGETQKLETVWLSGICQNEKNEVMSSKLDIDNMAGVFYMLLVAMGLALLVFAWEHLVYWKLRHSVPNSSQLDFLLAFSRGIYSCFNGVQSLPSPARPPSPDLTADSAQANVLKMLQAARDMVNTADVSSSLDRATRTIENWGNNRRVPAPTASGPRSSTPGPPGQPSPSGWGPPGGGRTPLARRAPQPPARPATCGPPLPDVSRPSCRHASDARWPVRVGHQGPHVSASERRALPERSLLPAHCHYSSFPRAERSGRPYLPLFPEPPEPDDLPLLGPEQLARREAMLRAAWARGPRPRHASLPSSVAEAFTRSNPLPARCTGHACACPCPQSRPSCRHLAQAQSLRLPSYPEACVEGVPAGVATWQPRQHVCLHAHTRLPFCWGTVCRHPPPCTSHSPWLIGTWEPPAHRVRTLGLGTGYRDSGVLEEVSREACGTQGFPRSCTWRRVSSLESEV
# Summary of the method: as §1
# [4] = molecular target: GluN1/GluN2D NMDA receptor (Rattus norvegicus, UniProt P35439+Q62645); assay: Two-electrode voltage-clamp recordings, Xenopus oocytes expressing GluN1/GluN2D; format: cell-based
# Summary of the method: as §1
# [5] = molecular target: native KA receptors; conditions: rat synaptosomes, [3H]KA; earlier work, ref [36],[38],[39]; cited from earlier work
# [6] = molecular target: native AMPA receptors; assay: Radioligand binding at native AMPA receptors; conditions: rat synaptosomes, [3H]AMPA; for IC50: read-out: AMPA IC50, native iGluRs (synaptosomes)
# Summary of the method: (§2)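 Rat cortical synaptosomal membranes were labelled with 5 nM [3H]AMPA (AMPA), 5 nM [3H]KA (KA) or [3H]CGP39653 (NMDA). Test compound was run at 12–16 concentrations in triplicate, with three to six independent experiments. Cpm were fitted by nonlinear regression. Values are reported as pIC50 for AMPA and KA and as pKi for NMDA, each as mean with SEM.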
# [7] = molecular target: native KA receptors; assay: Radioligand binding at native KA receptors; conditions: rat synaptosomes, [3H]KA
# Summary of the method: as §2
# [8] = molecular target: native NMDA receptors; assay: Radioligand binding at native NMDA receptors; parameters: species or system rat; conditions: for NMDA pKi with SEM (in brackets) / Ki: rat synaptosomes, [3H]CGP-39653; for Ki: read-out: NMDA Ki, native iGluRs (synaptosomes); for increase in affinity for native NMDA receptors: compared to 4a; for selectivity/preference for NMDA receptors over AMPA and KA receptors: native receptors
# Summary of the method: as §2
# [9] = molecular target: GluA1 (Rattus norvegicus, UniProt P19490); assay: Radioligand binding at recombinant homomeric GluA1
# Summary of the method: (§3)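 Membranes from sf9 cells expressing rat homomeric GluA1 or GluA2 were incubated with [3H]-(S)-AMPA and test compound for 2 h at 4 °C. Buffer was 50 mM Tris-HCl, 0.1 M KSCN, 2.5 mM CaCl2, pH 7.2. Samples were filtered on GF/C, washed twice with ice-cold buffer and counted by scintillation. Competition curves used 12–16 concentrations in triplicate. Ki came from a one-site fit and nH from a four-parameter logistic fit.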
# [10] = molecular target: GluA2 (Rattus norvegicus, UniProt P19491); assay: Radioligand binding at recombinant homomeric GluA2
# Summary of the method: as §3
# [11] = molecular target: GluK1 (Rattus norvegicus, UniProt P22756); assay: Radioligand binding at recombinant homomeric GluK1
# Summary of the method: (§4)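 Membranes from sf9 cells expressing rat homomeric GluK1, GluK2 or GluK3 were incubated in 50 mM Tris-HCl, pH 7.1, for 2 h at 4 °C. Radioligand was [3H]-(S)-NF608 for GluK1 and [3H]kainic acid for GluK2 and GluK3. Samples were filtered on GF/B, washed twice with ice-cold buffer, dried for 1 h at 70 °C and counted by scintillation. Ki came from 12–16-point triplicate curves. Single-point % specific binding is mean ± SD of three experiments, at 10 μM test compound where stated.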
# [12] = molecular target: GluK2 (Rattus norvegicus, UniProt P42260); assay: Radioligand binding at recombinant homomeric GluK2
# Sequence of GluK2 (P42260 32-908): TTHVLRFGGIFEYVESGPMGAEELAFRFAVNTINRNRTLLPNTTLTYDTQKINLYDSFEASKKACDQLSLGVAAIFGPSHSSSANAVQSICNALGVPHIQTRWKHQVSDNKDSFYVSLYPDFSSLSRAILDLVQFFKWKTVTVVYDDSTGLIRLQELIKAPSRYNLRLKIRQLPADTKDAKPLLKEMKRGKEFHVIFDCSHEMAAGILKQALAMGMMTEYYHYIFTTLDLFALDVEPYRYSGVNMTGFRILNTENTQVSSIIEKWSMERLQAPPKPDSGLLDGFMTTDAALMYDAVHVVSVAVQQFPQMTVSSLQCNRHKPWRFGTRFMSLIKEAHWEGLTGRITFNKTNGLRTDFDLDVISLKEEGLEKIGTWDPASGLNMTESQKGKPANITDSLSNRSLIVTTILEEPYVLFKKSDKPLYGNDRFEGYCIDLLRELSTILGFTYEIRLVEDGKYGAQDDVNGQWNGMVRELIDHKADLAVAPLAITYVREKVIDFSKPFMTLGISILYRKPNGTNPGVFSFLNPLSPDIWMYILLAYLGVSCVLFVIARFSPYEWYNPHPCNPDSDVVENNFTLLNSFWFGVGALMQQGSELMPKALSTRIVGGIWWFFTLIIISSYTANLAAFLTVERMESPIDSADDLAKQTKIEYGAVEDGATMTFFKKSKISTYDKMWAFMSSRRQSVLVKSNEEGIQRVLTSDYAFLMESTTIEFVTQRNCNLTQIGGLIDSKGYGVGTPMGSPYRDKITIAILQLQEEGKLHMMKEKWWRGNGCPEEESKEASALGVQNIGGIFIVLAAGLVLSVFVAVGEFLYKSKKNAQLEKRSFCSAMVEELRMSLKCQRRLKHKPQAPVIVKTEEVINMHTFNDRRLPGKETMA
# Summary of the method: as §4
# [13] = molecular target: GluK3 (Rattus norvegicus, UniProt P42264); assay: Radioligand binding at recombinant homomeric GluK3
# Sequence of GluK3 (P42264 32-919): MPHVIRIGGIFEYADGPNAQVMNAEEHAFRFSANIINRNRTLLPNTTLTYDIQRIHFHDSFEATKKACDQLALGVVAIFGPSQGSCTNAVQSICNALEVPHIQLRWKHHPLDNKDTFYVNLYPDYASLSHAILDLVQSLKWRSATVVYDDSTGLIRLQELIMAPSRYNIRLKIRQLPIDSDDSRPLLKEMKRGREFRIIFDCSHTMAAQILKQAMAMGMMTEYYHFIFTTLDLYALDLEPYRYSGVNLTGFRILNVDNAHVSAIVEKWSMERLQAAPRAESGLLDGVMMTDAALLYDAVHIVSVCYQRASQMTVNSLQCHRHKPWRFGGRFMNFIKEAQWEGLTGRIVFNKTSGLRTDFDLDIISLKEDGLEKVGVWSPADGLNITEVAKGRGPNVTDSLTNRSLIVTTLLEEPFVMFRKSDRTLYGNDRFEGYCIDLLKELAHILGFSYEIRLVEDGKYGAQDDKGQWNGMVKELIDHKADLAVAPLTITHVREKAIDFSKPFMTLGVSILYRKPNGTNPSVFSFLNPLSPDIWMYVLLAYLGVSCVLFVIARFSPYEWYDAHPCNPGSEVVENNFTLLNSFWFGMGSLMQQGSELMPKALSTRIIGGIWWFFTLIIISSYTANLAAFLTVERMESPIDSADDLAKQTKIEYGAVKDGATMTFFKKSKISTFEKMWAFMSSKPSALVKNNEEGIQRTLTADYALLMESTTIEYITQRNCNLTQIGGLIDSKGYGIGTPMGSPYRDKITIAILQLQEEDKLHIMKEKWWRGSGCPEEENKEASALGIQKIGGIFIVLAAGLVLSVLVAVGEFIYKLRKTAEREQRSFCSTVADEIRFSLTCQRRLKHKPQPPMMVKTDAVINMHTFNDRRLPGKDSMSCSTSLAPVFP
# Summary of the method: as §4
# [14] = molecular target: GluN1/GluN2A NMDA receptor (Rattus norvegicus, UniProt Q00959); assay: Two-electrode voltage-clamp recordings, Xenopus oocytes expressing GluN1/GluN2A; format: cell-based; conditions: two-electrode voltage-clamp
# Summary of the method: as §1
SMILES,IC50 [1],IC50 [2],IC50 [3],IC50 [4],AMPA pIC50 with SEM (in brackets) [6],IC50 [6],"KA IC50, native iGluRs (synaptosomes) [7]",NMDA pKi with SEM (in brackets) [8],Ki [8],Ki [9],Ki [10],Ki [11],Ki [12],Ki [13],KA pIC50 with SEM (in brackets) [7],also measured
"Cl.O=C(O)c1cccc([C@H]2CCN[C@@H]2C(=O)O)c1 [4a, (2S,3R)-3-(3-Carboxyphenyl)pyrrolidine-2-carboxylic acid hydrochloride]",11.8 ± 0.23 µM,34.5 ± 0.97 µM,91.2 ± 2.6 µM,> 100 µM,,,,,,,,,,,,"KA (IC50), native iGluRs [5]: 22 µM"
"Cl.O=C(O)c1cc(-c2cncnc2)cc([C@H]2CCN[C@@H]2C(=O)O)c1 [5h, (2S,3R)-3-(3-Carboxy-5-(pyrimidin-5-yl)phenyl)pyrrolidine-2-carboxylic acid hydrochloride]",,,,,4.30±0.13,59 µM,>100 µM,4.98±0.01,10 µM,22.7 µM,82.9 µM,100 µM,100 µM,13 ± 0.17 µM,,
"Cl.O=C(O)c1cc(-c2ccncc2)cc([C@H]2CCN[C@@H]2C(=O)O)c1 [5g, (2S,3R)-3-(3-Carboxy-5-(pyridin-4-yl)phenyl)pyrrolidine-2-carboxylic acid hydrochloride]",,,,,,27 µM,25 µM,5.76±0.01,1.7 µM,12 µM,33 µM,22 ± 2.3 µM,> 100 µM,6.5 ± 0.92 µM,4.61±0.05,
"Cl.O=C(O)c1cc(-c2cccnc2)cc([C@H]2CCN[C@@H]2C(=O)O)c1 [5f, (2S,3R)-3-(3-Carboxy-5-(pyridin-3-yl)phenyl)pyrrolidine-2-carboxylic acid hydrochloride]",,,,,4.57±0.13,29 µM,23 µM,5.51±0.02,3.1 µM,15 µM,40 µM,25 ± 1.2 µM,> 100 µM,5.9 ± 0.62 µM,4.65±0.03,
"Cl.O=C(O)c1cc(-c2cnn[nH]2)cc([C@H]2CCN[C@@H]2C(=O)O)c1 [5d, (2S,3R)-3-(3-Carboxy-5-(1H-1,2,3-triazol-5-yl)phenyl)pyrrolidine-2-carboxylic acid hydrochloride]",1.36 ± 0.06 µM,3.51 ± 0.18 µM,7.28 ± 0.17 µM,18.5 ± 1.54 µM,4.69 ±0.04,21 µM,20 µM,6.08±0.05,0.83 µM,,,> 50 µM,> 100 µM,10 to 50 µM,4.71±0.06,increase in affinity for native NMDA receptors [8]: 7 fold; selectivity/preference for NMDA receptors over AMPA and KA receptors [8]: 24 fold
"Cl.O=C(O)c1cc([C@H]2CCN[C@@H]2C(=O)O)cc(C(=O)O)c1Cl [6b, 5-((2S,3R)-2-Carboxypyrrolidin-3-yl)-2-chloroisophthalic acid hydrochloride]",0.2 ± 0.02 µM,0.75 ± 0.04 µM,1.33 ± 0.03 µM,5.15 ± 0.23 µM,,> 100 µM,>100 µM,6.82 ± 0.08,0.16 µM,,,≥ 100 µM,≥ 100 µM,> 50 µM,,Ki [1]: 0.2 µM
"Cl.O=C(O)c1cc(C(=O)O)cc([C@H]2CCN[C@@H]2C(=O)O)c1 [5c, 5-((2S,3R)-2-Carboxypyrrolidin-3-yl)isophthalic acid hydrochloride]",0.63 ± 0.01 µM,4.37 ± 0.17 µM,6.27 ± 0.13 µM,21.2 ± 0.37 µM,4.45 ± 0.04,36 µM,63 µM,6.32 ± 0.03,0.48 µM,,,12.5 ± 1.7 µM,> 100 µM,15.7 ± 3.1 µM,4.21 ± 0.05,increase in affinity for native NMDA receptors [8]: 9 fold; selectivity/preference for NMDA receptors over AMPA and KA receptors [8]: 75 fold; selectivity for GluN1/2A over GluN1/2B and GluN1/2C [14]: 6 to 10 fold; selectivity for GluN1/2A over GluN1/2D [14]: 32 to 34 fold
"Cl.O=C(O)c1cc(-c2ccccn2)cc([C@H]2CCN[C@@H]2C(=O)O)c1 [5e, (2S,3R)-3-(3-Carboxy-5-(pyridin-2-yl)phenyl)pyrrolidine-2-carboxylic acid hydrochloride]",,,,,4.40±0.05,40 µM,20 µM,5.42±0.01,3.8 µM,19 µM,55 µM,20 ± 1.8 µM,> 100 µM,6.4 ± 0.41 µM,4.71±0.05,
"Cl.O=C(O)c1cc([C@H]2CCN[C@@H]2C(=O)O)ccc1Br [4f, (2S,3R)-3-(4-Bromo-3-carboxyphenyl)pyrrolidine-2-carboxylic acid hydrochloride]",,,,,,,,,,,,,,,,"KA (IC50), native iGluRs [5]: >100 µM"
"Cl.O=C(O)c1cc(-c2cnc(O)nc2)cc([C@H]2CCN[C@@H]2C(=O)O)c1 [5i, (2S,3R)-3-(3-Carboxy-5-(2-hydroxypyrimidin-5-yl)phenyl)pyrrolidine-2-carboxylic acid hydrochloride]",,,,,4.92±0.13,13 µM,>100 µM,5.39±0.03,4.1 µM,10 µM,56 µM,76 ± 1.8 µM,> 100 µM,16 ± 0.98 µM,,
"O=C(O)c1ccc([C@H]2CCN[C@@H]2C(=O)O)cc1C(=O)O [4h, 4-((2S,3R)-2-Carboxypyrrolidin-3-yl)phthalic acid tri sodium salt]",0.75 ± 0.03 µM,4.24 ± 0.13 µM,5.17 ± 0.12 µM,24.3 ± 1.46 µM,,> 100 µM,>100 µM,5.88 ± 0.06,1.3 µM,,,> 100 µM,> 100 µM,> 100 µM,,selectivity for GluN1/2A over GluN1/2B and GluN1/2C [14]: 6 to 10 fold; selectivity for GluN1/2A over GluN1/2D [14]: 32 to 34 fold
